The record followed here is ChEMBL document CHEMBL1146529, “Isolations of N-methyl-D-aspartic acid-type glutamate receptor ligands from Micronesian sponges” (J Nat Prod, 2003).

Calls of active or inactive are those of the source. No cut-off for these calls is given here.

The test system of test [1] is Mus musculus. Put plainly: Agonist activity at NMDA receptor assessed as induction of convulsive behavior in intracerebroventricular dosed ddY mouse. Format: functional. In short, it runs like this:
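Male ddY mice (15-20 g, 4-6 weeks old) received intracerebroventricular injections. More than three animals were used per dose. ED50 (pmol/mouse) was derived from dose-response curves.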

Test [2] relates to Kainate-type glutamate receptor (Rattus norvegicus). Put plainly: Displacement of [3H]kanic acid from kainate receptor in Sprague-Dawley rat brain membrane.
The target of the next test is Glutamate NMDA receptor. Briefly: Displacement of [3H]CGP39653 from NMDA receptor in Sprague-Dawley rat brain membrane. Format: cell membranes. In short, it runs like this:
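Synaptic membranes were prepared from Sprague-Dawley rats (200-220 g). The assay used 2 nM [3H]CGP39653 to label the NMDA site, incubated at 4 °C for 1 h in 5 mM Tris-HCl (pH 7.7). Inhibition of labelled-ligand binding gave the IC50.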

Test [3] has as its system AMPA-type glutamate receptor (Rattus norvegicus). Put plainly: Displacement of [3H]AMPA from AMPA receptor in Sprague-Dawley rat brain membrane.
Test [4] has as its system Mus musculus. Put plainly: Agonist activity at NMDA receptor assessed as induction of violent convulsive behavior in intracerebroventricular dosed ddY mouse at 145 pmol. It counts as functional, organism-based.
Test [5] concerns Mus musculus. Briefly: Induction of convulsive behavior in icv dosed ddY mouse assessed as hyperactivie and stereotypical behaviors at 33 pmol. It counts as functional, organism-based.

Take `O=C(O)[C@@H]1C[C@@H](OS(=O)(=O)O)CCN1`: in the test on Mus musculus [1], the Activity entry is “Dose-dependent effect” and the ED50 is 20 pmol. Besides, the outcome in test [2] was inactive. For the same compound, the IC50 on Glutamate NMDA receptor is 214 nM. Also, the result in test [3] was inactive.
As for `O=C(O)[C@@H]1C[C@@H](OS(=O)(=O)O)[C@H](O)CN1` [CRIBRONIC ACID], the Activity entry in the test with Mus musculus [1] is “Dose-dependent effect”. Moreover, the ED50 in the test with Mus musculus [1] is recorded as 29 pmol. Also, the outcome with Mus musculus [4] and in the test with Mus musculus [5] was Active. Moreover, the result in test [2] and in test [3] was inactive. Also, on Glutamate NMDA receptor, the IC50 amounted to 83 nM.
